Experimental data taken from ChEMBL document CHEMBL1955769 (Bioorg Med Chem Lett, 2012).
In brackets after ≈: the same amount, converted by molar mass.

Assays:
Histone deacetylase 2 = Histone deacetylase 2 (Homo sapiens, UniProt Q92769); experiment: Inhibition of HDAC2
[1] = Solubility of the compound in 10 % DMSO/Water; assay type: physicochemical
HCT-116 [2] = experiment: Induction of cell cycle arrest in human HCT116 cells assessed as accumulation at S phase at 10 uM after 24 hrs by flow cytometry (reference value: 10.6 %); assay type: functional
How it was run: (§1)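 HCT116 cells (1.0 × 10^6) were plated for 24 h, then exposed to compound for 24 or 48 h, with 0.1% DMSO as control. DNA staining used a BD Cycletest Plus DNA reagent kit, and phase percentages (subG1, G0/G1, S, G2/M) were scored; data representative of three independent experiments.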

HCT-116 [3] = experiment: Antiproliferative activity against human HCT116 cells after 3 days by WST-1 assay; assay type: functional, cell-based; conditions: HCT-116, 72 h
How it was run: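 HCT116 human colon cancer cells exposed to compounds for 3 days; growth read by WST-1 assay; IC50 derived from triplicate assays.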

HCT-116 [4] = experiment: Induction of cell cycle arrest in human HCT116 cells assessed as accumulation at S phase at 10 uM after 48 hrs by flow cytometry (reference value: 10.4 %); assay type: functional; how it was run: as §1
HCT-116 [5] = experiment: Antitumor activity against human HCT116 cells xenografted in BALB/c nu/nu mouse assessed as suppression of tumor growth at 45 mg/kg, po administered every alternate days for 14 days measured up to day 16 relative to control; assay type: functional
How it was run: (§2)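 Nude mice bearing HCT116 xenografts of 90–110 mm3, grouped as vehicle (0.1% Tween 80, n = 6) or treated (n = 7); oral dosing at 45 or 80 mg/kg on days 0, 2, 4, 6, 8, 10, 12 and 14. Tumor volume and body weight followed over 16 days; tumor effect given as T/C; two-tailed Student t-test versus control, with standard errors shown.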

HCT-116 [6] = experiment: Induction of cell cycle arrest in human HCT116 cells assessed as accumulation at G2/M phase at 10 uM after 24 hrs by flow cytometry (reference value: 9.5 %); assay type: functional; how it was run: as §1
HCT-116 [7] = experiment: Induction of cell cycle arrest in human HCT116 cells assessed as accumulation at G2/M phase at 10 uM after 48 hrs by flow cytometry (reference value: 5.4 %); assay type: functional; how it was run: as §1
[8] = Cmax in BALB/c mouse at 45 mg/kg, po by HPLC-ESI-MS/MS analysis; assay type: ADME, organism-based; design: dose 45 mg/kg, route oral; conditions: in vivo
Mus musculus [9] = experiment: Toxicity in human HCT116 cells xenografted in BALB/c nu/nu mouse assessed as relative body weight change at 80 mg/kg, po for 14 days measured up to day 16; assay type: organism-based, HCT-116; design: dose 80 mg/kg, route oral; conditions: in vivo, 336 h; how it was run: as §2
[10] = Half life in BALB/c mouse at 45 mg/kg, po by HPLC-ESI-MS/MS analysis; assay type: ADME, organism-based; design: dose 45 mg/kg, route oral; conditions: in vivo
HCT-116 [11] = experiment: Induction of cell cycle arrest in human HCT116 cells assessed as accumulation at SubG1 phase at 10 uM after 24 hrs by flow cytometry (reference value: 5.7 %); assay type: functional; how it was run: as §1
[12] = Tmax in BALB/c mouse at 45 mg/kg, po by HPLC-ESI-MS/MS analysis; assay type: ADME, organism-based; design: dose 45 mg/kg, route oral; conditions: in vivo
HCT-116 [13] = experiment: Induction of cell cycle arrest in human HCT116 cells assessed as accumulation at SubG1 phase at 10 uM after 48 hrs by flow cytometry (reference value: 2.3 %); assay type: functional; how it was run: as §1
Mus musculus [14] = experiment: Toxicity in human HCT116 cells xenografted in BALB/c- nu.nu mouse assessed as relative body weight change at 45 mg/kg, po administered every alternate days for 14 days measured up to day 16; assay type: organism-based, HCT-116; design: dose 45 mg/kg, route oral; conditions: in vivo, 336 h; how it was run: as §2
Histone deacetylase 1 = Histone deacetylase 1 (Homo sapiens, UniProt Q13547); experiment: Inhibition of HDAC1
HCT-116 [15] = experiment: Antitumor activity against human HCT116 cells xenografted in BALB/c nu/nu mouse assessed as suppression of tumor growth at 80 mg/kg, po administered every alternate days for 14 days measured up to 16 days relative to control; assay type: functional; how it was run: as §2
HCT-116 [16] = experiment: Induction of cell cycle arrest in human HCT116 cells assessed as accumulation at G0/G1 phase at 10 uM after 24 hrs by flow cytometry (reference value: 74.2 %); assay type: functional; how it was run: as §1
HCT-116 [17] = experiment: Induction of cell cycle arrest in human HCT116 cells assessed as accumulation at G0/G1 phase at 10 uM after 48 hrs by flow cytometry (reference value: 81.9 %); assay type: functional; how it was run: as §1

Chain of Histone deacetylase 1 (Q13547 whole entry): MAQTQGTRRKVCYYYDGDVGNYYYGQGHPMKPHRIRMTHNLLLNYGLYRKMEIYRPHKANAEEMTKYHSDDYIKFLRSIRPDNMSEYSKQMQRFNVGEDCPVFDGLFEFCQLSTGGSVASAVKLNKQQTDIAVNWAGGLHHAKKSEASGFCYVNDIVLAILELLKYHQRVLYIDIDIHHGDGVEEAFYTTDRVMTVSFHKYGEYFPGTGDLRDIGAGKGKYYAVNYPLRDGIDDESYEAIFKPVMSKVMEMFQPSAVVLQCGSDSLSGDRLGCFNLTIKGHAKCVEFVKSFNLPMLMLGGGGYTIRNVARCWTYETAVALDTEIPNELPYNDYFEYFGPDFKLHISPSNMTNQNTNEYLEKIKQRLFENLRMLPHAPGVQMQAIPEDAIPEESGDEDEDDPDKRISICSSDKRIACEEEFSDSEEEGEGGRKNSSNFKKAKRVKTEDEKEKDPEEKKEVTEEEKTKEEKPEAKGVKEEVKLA
Chain of Histone deacetylase 2 (Q92769 whole entry): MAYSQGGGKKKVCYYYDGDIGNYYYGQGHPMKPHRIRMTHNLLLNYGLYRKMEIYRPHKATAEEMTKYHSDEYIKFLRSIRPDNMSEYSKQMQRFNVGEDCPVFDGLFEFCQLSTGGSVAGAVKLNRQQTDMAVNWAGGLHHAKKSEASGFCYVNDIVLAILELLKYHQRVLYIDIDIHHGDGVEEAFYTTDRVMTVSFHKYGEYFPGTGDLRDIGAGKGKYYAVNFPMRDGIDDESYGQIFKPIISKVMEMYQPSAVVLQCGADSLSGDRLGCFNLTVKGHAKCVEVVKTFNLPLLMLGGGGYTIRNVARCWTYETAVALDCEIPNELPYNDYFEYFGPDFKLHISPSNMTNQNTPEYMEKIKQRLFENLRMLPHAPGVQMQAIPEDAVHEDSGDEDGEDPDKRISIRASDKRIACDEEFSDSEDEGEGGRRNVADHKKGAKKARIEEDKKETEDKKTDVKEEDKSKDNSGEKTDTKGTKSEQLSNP

| Compound | IC50 (Histone deacetylase 2) | solubility [1] | Activity (HCT-116 [2]) | IC50 (HCT-116 [3]) | Activity (HCT-116 [4]) | T/C (HCT-116 [5]) | Activity (HCT-116 [6]) | Activity (HCT-116 [7]) | Cmax [8] | Activity (Mus musculus [9]) | half-life [10] | Activity (HCT-116 [11]) | Tmax [12] | Activity (HCT-116 [13]) | Activity (Mus musculus [14]) | IC50 (Histone deacetylase 1) | T/C (HCT-116 [15]) | Activity (HCT-116 [16]) | Activity (HCT-116 [17]) |
| --- | --- | --- | --- | --- | --- | --- | --- | --- | --- | --- | --- | --- | --- | --- | --- | --- | --- | --- | --- |
| CCN1CCN(C(=O)NCc2ccc(C(=O)Nc3cc(-c4cccs4)ccc3N)cc2)C(=O)C1=O | 670 nM | 600 µg/mL (≈ 1220 µM) | 3.8% | 510 nM | 2.8% | 60% | 22.4% | 20.5% | 8.3 µM | Non-toxic | 2.2 h | 2.3% | 1 h | 1.4% | Non-toxic | 50 nM | 47% | 71.5% | 75.3% |
| CN1CCN(C(=O)NCc2ccc(C(=O)Nc3cc(-c4cccs4)ccc3N)cc2)CC1 | 800 nM | 1000 µg/mL (≈ 2220 µM) |  | 530 nM |  |  |  |  |  |  |  |  |  |  |  | 80 nM |  |  |  |
| Nc1ccc(-c2cccs2)cc1NC(=O)c1ccc(CN(CCO)Cc2ccc3c(c2)OCO3)cc1 | 740 nM | < 100 µg/mL |  | 490 nM |  |  |  |  |  |  |  |  |  |  |  | 60 nM |  |  |  |
| Nc1ccc(-c2cccs2)cc1NC(=O)c1ccc(CNC(=O)N2CCOCC2)cc1 | 880 nM |  |  | 440 nM |  |  |  |  |  |  |  |  |  |  |  | 100 nM |  |  |  |
| CCC(=O)NCc1ccc(C(=O)Nc2cc(-c3cccs3)ccc2N)cc1 | 470 nM | 500 µg/mL (≈ 1320 µM) | 5.2% | 560 nM | 2.8% |  | 10.7% | 20.8% |  |  |  | 4.6% |  | 1.4% |  | 40 nM |  | 79.5% | 75% |
| Nc1ccccc1NC(=O)c1ccc(CN(CCO)Cc2ccc3c(c2)OCO3)cc1 | 3360 nM | 200 µg/mL (≈ 477 µM) |  | 1200 nM |  |  |  |  |  |  |  |  |  |  |  | 1170 nM |  |  |  |
| Nc1ccccc1NC(=O)c1ccc(CNC(=O)OCc2cccnc2)cc1 [ENTINOSTAT] |  |  | 4.9% | 760 nM | 2.2% | 51% | 13.6% | 5.5% |  |  |  | 8.8% |  | 30.2% | Toxic |  |  | 72.7% | 62.1% |
